According to ChEMBL document CHEMBL5136969, “A niclosamide-tobramycin hybrid adjuvant potentiates cefiderocol against P. aeruginosa” (2021):
The source made the active and inactive calls.

Tests used:
Acinetobacter baumannii [1] = test: Potentiation of moxifloxacin-induced antibiotic activity against Acinetobacter baumannii ATCC 17978 assessed as MIC fold reduction at 8 ug/ml after 18 hrs by microbroth dilution method; assay type: functional; conditions: dose 8 µg/ml
Summary of the method: (§1)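 Adjuvant held at a fixed 8 μg/mL while the antibiotic was 2-fold serially diluted in Mueller-Hinton broth (MHB), per CLSI microbroth dilution. Overnight cultures were adjusted in saline to 0.5 McFarland, then diluted 1:50 in MHB to about 5 × 10^5 CFU/mL final, and incubated 18 h at 37 °C. MIC was the lowest concentration with no visible turbidity, confirmed at 590 nm. Fold potentiation = MIC alone / MIC with adjuvant.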

Escherichia coli [2] = test: Potentiation of colistin-induced antibiotic activity against Escherichia coli ATCC 25922 assessed as MIC fold reduction at 8 ug/ml after 18 hrs by microbroth dilution method; assay type: functional; conditions: dose 8 µg/ml; summary of the method: as §1
Pseudomonas aeruginosa [3] = test: Potentiation of niclosamide-induced antibiotic activity against Pseudomonas aeruginosa PAO1 assessed as MIC fold reduction at 8 ug/ml after 18 hrs by microbroth dilution method; assay type: functional; conditions: dose 8 µg/ml
Pseudomonas aeruginosa [4] = test: Potentiation of cefiderocol-induced antibiotic activity against Pseudomonas aeruginosa PAO1 assessed as MIC fold reduction at 8 ug/ml after 18 hrs by microbroth dilution method; assay type: functional; conditions: dose 8 µg/ml
Summary of the method: (§2)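 Initial screen in MHB using a fixed 8 μg mL−1 of adjuvant combined with each antibiotic under 2-fold dilution. Broth microdilution used about 5 × 10^5 CFU/mL at 37 °C for 18 h, with visible turbidity read and confirmed at 590 nm. Fold-potentiation = antibiotic MIC alone ÷ antibiotic MIC with adjuvant.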

Pseudomonas aeruginosa [5] = test: Potentiation of minocycline-induced antibiotic activity against Pseudomonas aeruginosa PAO1 assessed as MIC fold reduction at 8 ug/ml after 18 hrs by microbroth dilution method; assay type: functional; conditions: dose 8 µg/ml; summary of the method: as §1
Pseudomonas aeruginosa [6] = test: Potentiation of doxycycline-induced antibiotic activity against Pseudomonas aeruginosa PAO1 assessed as MIC fold reduction at 8 ug/ml after 18 hrs by microbroth dilution method; assay type: functional; conditions: dose 8 µg/ml; summary of the method: as §1
Pseudomonas aeruginosa [7] = test: Potentiation of chloamphenicol-induced antibiotic activity against Pseudomonas aeruginosa PAO1 assessed as MIC fold reduction at 8 ug/ml after 18 hrs by microbroth dilution method; assay type: functional; conditions: dose 8 µg/ml; summary of the method: as §1
Acinetobacter baumannii [8] = test: Potentiation of erythromycin-induced antibiotic activity against Acinetobacter baumannii ATCC 17978 assessed as MIC fold reduction at 8 ug/ml after 18 hrs by microbroth dilution method; assay type: functional; conditions: dose 8 µg/ml; summary of the method: as §1
Pseudomonas aeruginosa [9] = test: Potentiation of novobiocin-induced antibiotic activity against Pseudomonas aeruginosa PAO1 assessed as MIC fold reduction at 8 ug/ml after 18 hrs by microbroth dilution method; assay type: functional; conditions: dose 8 µg/ml
Acinetobacter baumannii [10] = test: Potentiation of fosfomycin-induced antibiotic activity against Acinetobacter baumannii ATCC 17978 assessed as MIC fold reduction at 8 ug/ml after 18 hrs by microbroth dilution method; assay type: functional; conditions: dose 8 µg/ml; summary of the method: as §1
Acinetobacter baumannii [11] = test: Potentiation of cindamycin-induced antibiotic activity against Acinetobacter baumannii ATCC 17978 assessed as MIC fold reduction at 8 ug/ml after 18 hrs by microbroth dilution method; assay type: functional; conditions: dose 8 µg/ml; summary of the method: as §1
Pseudomonas aeruginosa [12] = test: Potentiation of pleuromutilin-induced antibiotic activity against Pseudomonas aeruginosa PAO1 assessed as MIC fold reduction at 8 ug/ml after 18 hrs by microbroth dilution method; assay type: functional; conditions: dose 8 µg/ml
Acinetobacter baumannii [13] = test: Potentiation of trimethoprim-induced antibiotic activity against Acinetobacter baumannii ATCC 17978 assessed as MIC fold reduction at 8 ug/ml after 18 hrs by microbroth dilution method; assay type: functional; conditions: dose 8 µg/ml
Escherichia coli [14] = test: Potentiation of trimethoprim-induced antibiotic activity against Escherichia coli ATCC 25922 assessed as MIC fold reduction at 8 ug/ml after 18 hrs by microbroth dilution method; assay type: functional; conditions: dose 8 µg/ml
Enterococcus faecium = test: Antibacterial activity against Enterococcus faecium ATCC 27270 assessed as reduction in bacterial growth after 18 hrs by microbroth dilution method; assay type: functional
Summary of the method: (§3)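 CLSI microbroth dilution in MHB. Overnight cultures were adjusted to 0.5 McFarland in saline, diluted 1:50, and inoculated at about 5 × 10^5 CFU/mL. Agents were 2-fold serially diluted and incubated 18 h at 37 °C. MIC is the lowest concentration without visible turbidity, confirmed by absorbance at 590 nm. Medium with and without cells served as controls.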

Pseudomonas aeruginosa [15] = test: Potentiation of cefiderocol-induced antibiotic activity against […] Pseudomonas aeruginosa PAO1 assessed as MIC fold reduction at 8 ug/ml after 18 hrs by microbroth dilution method; assay type: functional, organism-based; conditions: dose 8.0 µg/ml; summary of the method: as §2
Pseudomonas aeruginosa [16] = test: Antibacterial activity against MDR clinical isolate Pseudomonas aeruginosa PA262 assessed as reduction in bacterial growth after 18 hrs in presence of cefiderocol by microbroth dilution method; assay type: functional
Summary of the method: (§4)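 Checkerboard in MHB (iron-replete, not iron-depleted CAMHB). Cefiderocol was 2-fold serially diluted along one axis and the adjuvant along the other. Inoculum was 0.5 McFarland diluted 1:50, about 5 × 10^5 CFU/mL final. Incubation was 18 h at 37 °C, with turbidity read visually and confirmed at 590 nm. FIC was the MIC in combination over the MIC alone for each agent, and the FIC index was their sum. Cut-offs were ≤0.5 synergy, >0.5–4 additive, >4 antagonism.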

Pseudomonas aeruginosa [17] = test: Antibacterial activity against MDR clinical isolate Pseudomonas aeruginosa PA101885 assessed as potentiation of cefiderocol antibacterial activity by measuring FIC index after 18 hrs by microbroth dilution method; assay type: functional
Summary of the method: (§5)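 Checkerboard in MHB. Cefiderocol was 2-fold serially diluted along one axis and the adjuvant along the other. Inoculum was prepared from 0.5 McFarland saline suspensions diluted 1:50 in MHB, giving about 5 × 10^5 CFU/mL final. Plates ran 18 h at 37 °C, with turbidity confirmed at 590 nm. FIC = combination MIC ÷ MIC alone for each agent, and FIC index = sum of both. Interpretation: ≤0.5 synergy, >0.5–4 additive, >4 antagonism.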

Pseudomonas aeruginosa [18] = test: Antibacterial activity against MDR clinical isolate Pseudomonas aeruginosa PA108590 assessed as potentiation of cefiderocol antibacterial activity by measuring FIC index after 18 hrs by microbroth dilution method; assay type: functional; summary of the method: as §4
Escherichia coli [19] = test: Antibacterial activity against Escherichia coli 94393 assessed as reduction in bacterial growth after 18 hrs by microbroth dilution method; assay type: functional; summary of the method: as §3
Escherichia coli [20] = test: Antibacterial activity against Escherichia coli 94474 assessed as reduction in bacterial growth after 18 hrs in presence of cefiderocol by microbroth dilution method; assay type: functional
Summary of the method: (§6)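 Checkerboard in Mueller-Hinton broth: cefiderocol 2-fold diluted on one axis, adjuvant 2-fold on the other. Overnight cultures were adjusted to 0.5 McFarland in saline, diluted 1:50 in MHB, and inoculated at about 5 × 10^5 CFU/mL. Incubation was 18 h at 37 °C. Turbidity was read visually and confirmed at 590 nm. FIC index = FIC of antibiotic + FIC of adjuvant; ≤0.5 synergy, >4 antagonism.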

Klebsiella pneumoniae [21] = test: Antibacterial activity against Klebsiella pneumoniae KP113250 assessed as potentiation of cefiderocol antibacterial activity by measuring FIC after 18 hrs by microbroth dilution method; assay type: functional; summary of the method: as §6
Klebsiella pneumoniae [22] = test: Antibacterial activity against Klebsiella pneumoniae KP113254 assessed as potentiation of cefiderocol antibacterial activity by measuring FIC after 18 hrs by microbroth dilution method; assay type: functional; summary of the method: as §5
Pseudomonas aeruginosa [23] = test: Potentiation of moxifloxacin-induced antibiotic activity against Pseudomonas aeruginosa PAO1 assessed as reduction in microbial growth at 8 ug/ml up to 24 hrs by microbroth dilution method; assay type: functional; conditions: dose 8 µg/ml

NC[C@H]1O[C@H](O[C@H]2[C@H](OCCCCc3cn(-c4ccc(NC(=O)c5cc(Cl)ccc5O)cc4)nn3)[C@@H](O[C@H]3O[C@H](CO)[C@@H](O)[C@H](N)[C@H]3O)[C@H](N)C[C@@H]2N)[C@H](N)C[C@@H]1O
fold change (FC) (Acinetobacter baumannii [1]): 4
fold change (FC) (Escherichia coli [2]): 4
fold change (FC) (Pseudomonas aeruginosa [3]): 4
fold change (FC) (Pseudomonas aeruginosa [4]): 4
fold change (FC) (Pseudomonas aeruginosa [5]): 4
fold change (FC) (Pseudomonas aeruginosa [6]): 4
fold change (FC) (Pseudomonas aeruginosa [7]): 4
fold change (FC) (Acinetobacter baumannii [8]): 4
fold change (FC) (Pseudomonas aeruginosa [9]): 4
fold change (FC) (Acinetobacter baumannii [10]): 4
fold change (FC) (Acinetobacter baumannii [11]): 4
fold change (FC) (Pseudomonas aeruginosa [12]): 4
fold change (FC) (Acinetobacter baumannii [13]): 4
fold change (FC) (Escherichia coli [14]): 4
MIC (Enterococcus faecium): > 128 µg/mL
Activity (Pseudomonas aeruginosa [15]): Active
MIC (Pseudomonas aeruginosa [16]): 1 µg/mL
FIC (Pseudomonas aeruginosa [17]): 0.017
FIC (Pseudomonas aeruginosa [18]): 0.016
MIC (Escherichia coli [19]): > 128 µg/mL
MIC (Escherichia coli [20]): 8 µg/mL
FIC (Klebsiella pneumoniae [21]): 0.25
FIC (Klebsiella pneumoniae [22]): 0.5
Activity (Pseudomonas aeruginosa [23]): >3 log10CFU/ml
